T cruzi inh: blocks replication of Trypanosoma cruzi; 1.4% of 300,000 active; T. cruzi beta-gal in NIH3T3, luminescence, 90 h; inhibition, % (concentration not given with the values);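 active means mean inhibition across valid replicates above about 55%, limit read from the data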;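 further: signal also drops with host cell toxicity which is not excluded here; higher percent means less beta-gal luminescence so fewer parasites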
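compound dosing = single 50 nL compound addition per well in DMSO | material = NIH/3T3 host cells with β-galactosidase reporter T. cruzi | input = 5,000 host fibroblasts per well | timing = ≥90 h infection period, 3 h prior cell attachment | read-out basis = percent inhibition of parasite-derived β-gal signal | detection = GalScreen β-gal luminescence, detergent lysis, 60 min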
CHOP inhibitor: inhibitors of CHOP induction in ER stress response; CHO-K1 CHOP-promoter luciferase, tunicamycin-induced, 15-18 h; inhibition, % at 10 µM; 3.8% of 220,000 active; AID 2732;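 active means compounds that reduced the stress-induced luciferase reporter signal by more than about 70% of percent inhibition, limit read from the data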
UPR CHOP act: apoptotic UPR (CHOP) activation; CHO-CHOP luciferase reporter, luminescence; percent of tunicamycin response over DMSO baseline; activation, % at 10 µM; 0.34% of 330,000 active; AID 449763;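 active means at 10 µM dose, activation of 40% or more, normalized to positive control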
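measured by = luciferase luminescence | assay system = CHO-CHOP cells, stable luciferase reporter of PERK-eIF2a-CHOP signalling | amount = 500 reporter cells seeded per well | timing = 6 h compound exposure at 37 °C after overnight seeding | controls = positive tunicamycin 10 µg/mL, negative DMSO alone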
Lmaj promast: reduces viability of Leishmania major promastigotes | resazurin fluorescence viability | inhibition, % at 10 µM | 9% of 200,000 active; in the data active means inhibition above about 50%;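 further: promastigotes grown with compound for 44 hours at 28 °C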
UPR XBP1 act: activators of adaptive arm of unfolded protein response (XBP1); CHO-XBP1 luciferase reporter, IRE1-XBP1 UPR activation, luminescence; percent of tunicamycin response, DMSO as zero; activation, % at 20 µM; 0.33% of 330,000 active;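 active means versus positive control, 20 µM dose yields 30% or more activation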
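Test system: CHO-XBP1 luciferase reporter cells | Buffer or medium: Serum-containing F12 medium, 10% FBS | Schedule: 6 h compound exposure at 37 °C, 5% CO2 | Detection: Steady-Glo luciferase glow luminescence, 10 min after reagent addition | Read-out basis: Activation, % of tunicamycin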
Dynein transport: blocks dynein driven cargo transport along microtubules. AID 1381. z-score, hits read low. 0.47% of 220,000 active. 3617.4 mouse cells, GR-EGFP nuclear translocation imaging; test concentration mostly 20 µM; stimulated with dexamethasone, 1 µM; hits give low values;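 active means plate z-score of nuclear minus cytoplasmic receptor signal below a set negative limit, without overly bright fluorescence or cell loss, cut at about -3.5 in these data, passing the limit was not always enough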;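 further: z-score of nuclear minus cytoplasmic ring GR-EGFP intensity difference per well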
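Medium: Induction medium lacking tetracycline, stripped serum | Probe or stimulus: 1.0 µM final dexamethasone stimulus | Schedule: 48 h induction, then 1 h compound, then 30 min agonist, 37 °C | Signal: Automated 10x imaging of fixed Hoechst-stained cells | Evaluation: Per-cell GR-EGFP intensity, nucleus versus surrounding cytoplasmic ring, well-averaged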
A number is an active result; - = inactive; . = not tested or not shown. The full list was thinned out, with hits kept by preference.

SMILES	T cruzi inh	CHOP inhibitor	UPR CHOP act	Lmaj promast	UPR XBP1 act	Dynein transport
COc1ccc(OCCOCC(O)CN2CCOCC2)cc1 (configuration not stated)	-	-	-	-	-	-
CCc1nnc(NC(=O)COc2ccc(N(C)S(=O)(=O)c3ccc(C)cc3)cc2)s1	-	-	.	-	.	-
CC(C)(C)c1ccc(OCC(=O)N/N=C/c2cc(Br)ccc2OC(=O)c2ccco2)cc1	-	-	-	94	-	-
Cc1ccc2c(c1)cc(CN(Cc1ccc3c(c1)OCO3)C(=O)c1ccccc1)c1nnnn12	-	-	-	58.5	-	-
Cc1ccc(S(=O)(=O)Nc2ccccc2/C=N/c2nc3ccccc3n2C(C)C)cc1	.	-	.	58	.	-
CC(=O)N1CCN(c2ccc(Nc3ncnc4c3oc3ccccc34)cc2)CC1	-	-	-	62	-	-
CN(CCCC(=O)Nc1ccncc1)S(=O)(=O)c1ccc(Cl)cc1	-	.	-	85.6	-	-
Cc1ccc(NC(=O)CN(C)C(=O)c2cccc(S(=O)(=O)NCc3ccco3)c2)cc1	.	.	-	.	-	.
O=C(NCc1ccc(F)cc1)C(Cc1ccccc1)NS(=O)(=O)c1cccs1 (configuration not stated)	-	-	-	99.8	-	-
CC1(C)Cc2ccccc2C(/C(=N\Nc2cccc(Cl)c2)C(N)=O)=N1	-	86.6	-	98.5	-	-
CCOC(=O)C1CCCN(c2cc(NCCCO)c([N+](=O)[O-])c3nonc23)C1 (configuration not stated)	-	-	-	-	-	-
CCOC(=O)C1(CCOc2ccccc2)CCN(Cc2ccc(COC)o2)CC1	-	-	-	66	-	-
O=C(NCCCN1CCOCC1)c1cc2c(s1)CCCC2	-	-	-	91	-	-
Cc1cc(-n2c(C)cc(C(=O)COc3ccc(Cl)cc3C(N)=O)c2C)no1	.	.	-	.	-	.
NS(=O)(=O)c1cccc(NC(=O)CSc2nnc3n2CCCCC3)c1	.	.	-	.	-	.
CSc1ccc(/C=C/C(=O)c2ccc(NC(=O)C(C)C)cc2)cc1	-	-	-	100	-	-
CCCN(C(=O)COC(=O)c1nc2nc(C)cc(C)n2n1)C1CCS(=O)(=O)C1 (configuration not stated)	.	.	-	.	-	.
O=C(OCN1C(=O)c2ccccc2C1=O)c1cc(S(=O)(=O)N2CCOCC2)ccc1F	.	.	-	.	-	.
CCOc1cc(CNC2CCCC2)cc(Cl)c1OCc1ccccc1	-	-	-	97	-	-
CCN=c1scc(-c2ccco2)n1/N=C/c1ccc(OC)c(O)c1	-	-	-	-	-	-
CCc1nc2ccccc2c(C(=O)OCC(=O)Nc2ccc(S(=O)(=O)N3CCOCC3)cc2)c1C	-	74.4	-	-	-	-
COc1ccccc1CN1C[C@@H]2C[C@@H](c3ccc(C)c(C)c3)N3CCC[C@@]23C1=O	68	-	-	-	-	-
Cc1sc(NC(=O)COc2ccccc2)c(C#N)c1-c1ccccc1	-	-	-	57	-	-
COc1ccc(/C=N/N2CCOCC2)cc1COc1ccc(Cl)cc1	-	-	-	87.3	-	-
COc1ccccc1C1CC(c2ccc(NS(C)(=O)=O)cc2)=NN1C(=O)c1ccccc1 (configuration not stated)	-	-	-	77	-	-
CCc1ccc(-c2c(C)sc(NC(=O)C3CCC3)c2C#N)cc1	-	-	-	50	-	-
CCOC(=O)N1CCN(CC(O)COCCC23CC4CC(CC(C4)C2)C3)CC1 (configuration not stated)	68	-	-	87	-	-
CCC(C)NCCCCOc1ccc(Cl)cc1C (configuration not stated)	-	-	-	97	-	-
CC1CC(C)CN(C(=O)CCCNC(=O)c2ccc(Cl)cc2)C1 (configuration not stated)	-	.	-	.	-	.

Assay outcomes deposited in PubChem by several laboratories.
